# High-throughput results deposited in PubChem BioAssay by The Scripps Research Institute Molecular Screening Center.
# Sampled rows, rich in hits. Any-hit rate of the full collection: about 3.3%.
# rCAG binder: binders of r(CAG) RNA repeats, primary screen, biochemical, fluorescence | hit rate 1.3% among 370,000 | inhibition, % at 3 µM | AID 651821, 2012 | r(CAG) RNA repeat, TO-PRO-1 dye displacement fluorescence;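 active means inhibition above the plate cutoff, the mean of all test compounds on that plate plus 3 SD, cut at about 35% in these data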;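 further: higher means more dye released from RNA so lower well fluorescence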
# SIAE primary: human SIAE inhibitors, primary screen, biochemical, fluorescence polarization, FP-Rh probe, 1536-well HTS. Sialate O-acetylesterase (Homo sapiens), Q9HAT2. SIAE FP-Rh probe binding. inhibition, % at 9.66 µM. hit rate 0.69% among 370,000;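 active means inhibition above a cutoff: mean of compounds within the control limits plus 3 SD of those, cut at about 17% in these data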
# PRMT1 FP inh: PRMT1 methyltransferase inhibitors, primary screen, biochemical, fluorescence polarization | Protein arginine N-methyltransferase 1 (Homo sapiens), Q99873 | recombinant PRMT1, activity-based probe fluorescence polarization | inhibition, % at 2.79 µM | hit rate 1.3% among 370,000 | AID 652257, 2013;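 active means inhibition above about 21% made by adding two undisclosed values, limit read from the data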
# HTRA1 inh: HTRA1 serine protease inhibitors, primary screen, biochemical, fluorescence polarization, HTS. Q92743. hit rate 0.5% among 340,000. recombinant HTRA1, FP-rhodamine activity-based probe. AID 504803, 2011. inhibition, % at 5.96 µM; in the data active means inhibition above about 36%
# Target sequence (Q92743 whole entry, looked up): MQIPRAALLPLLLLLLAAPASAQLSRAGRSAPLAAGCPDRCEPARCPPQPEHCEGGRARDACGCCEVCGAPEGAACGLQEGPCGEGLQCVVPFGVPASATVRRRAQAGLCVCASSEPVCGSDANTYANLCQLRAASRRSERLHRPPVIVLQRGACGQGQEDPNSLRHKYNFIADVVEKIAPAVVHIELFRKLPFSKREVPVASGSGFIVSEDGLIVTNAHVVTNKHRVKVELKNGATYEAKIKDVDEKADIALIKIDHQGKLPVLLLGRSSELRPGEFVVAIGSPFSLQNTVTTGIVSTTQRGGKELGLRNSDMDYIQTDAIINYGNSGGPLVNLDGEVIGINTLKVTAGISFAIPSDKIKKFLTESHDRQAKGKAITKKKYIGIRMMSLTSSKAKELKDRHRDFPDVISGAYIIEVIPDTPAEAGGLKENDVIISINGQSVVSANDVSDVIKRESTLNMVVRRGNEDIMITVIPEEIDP
# ABHD4 inh: ABHD4 inhibitors, primary screen, biochemical, fluorescence polarization, mouse | hit rate 0.54% among 370,000 | purified mABHD4, FP-Rh probe fluorescence polarization | inhibition, % at 8.92 µM;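 active means inhibition exceeding the mean over every tested compound plus 3 SD, cut at about 30% in these data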
#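 Test system: mABHD4 protein; Read-out basis: % inhibition; Incubation: 45 min + 60 min at 25 °C; Repeats: single replicate; Technique: fluorescence polarization with parallel and perpendicular emission, 525/598 nm; Compound: 8.92 µM, single dose; Benchmarks: full inhibition S159A mutant plus DMSO, zero as sample-well median.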
# Hits are given with their value; n = inactive; x = no result given.
SMILES,rCAG binder,SIAE primary,PRMT1 FP inh,HTRA1 inh,ABHD4 inh
CCCCCCCCCCCCCCCC[N+](C)(C)CCN(Cc1ccc(OC)cc1)c1ncccn1,x,x,x,52,x
O=C1C[C@H](C(=O)Nc2ccc(Cl)cc2)[C@@H](c2ccccc2)O1,n,n,n,x,n
Oc1c(C=NCc2ccncc2)sc2ccccc12,n,n,62.9,x,n
N#Cc1ccc(OCC(=O)NC2=NCCS2)cc1,n,n,27,n,n
COC(=O)c1cc2c(c3c4cc(C)ccc4n(S(=O)(=O)c4ccc(OC)cc4)c13)C(=O)N(Cc1ccc(C(F)(F)F)cc1)C2,n,n,n,x,n
O=C(CSc1nc2cc(Cl)ccc2s1)NC(=O)NCc1ccco1,n,n,21,n,n
O=C1CC(Sc2cccs2)C(=O)N1c1ccccc1 (stereo unspecified),n,n,49,n,n
O=[N+]([O-])c1cc(Cl)c(O)c2ncccc12,n,n,n,55,n
Cc1ccc2cc(CN(Cc3ccc4c(c3)OCO4)Cc3nnnn3Cc3ccco3)c(=O)[nH]c2c1,n,n,n,n,n
COc1cc(CNC(=O)c2cnccn2)cc(OC)c1,n,n,n,n,n
CC(COc1ccc(Br)cc1)CN1CCC(C(O)(c2ccccc2)c2ccccc2)CC1 (stereo unspecified),n,n,n,x,n
COC(=O)C1=C(C)N(Cc2cccc(C(F)(F)F)c2)C(=NCc2ccccc2C(F)(F)F)NC1c1cccc(C(F)(F)F)c1 (stereo unspecified),n,n,n,x,n
Cc1cnc(NC(=O)CSc2nnc(COc3ccccc3)o2)s1,n,n,24,n,n
C=CC(C)(C)c1c(O)c(CC=C(C)C)c(O)c2c(=O)c3ccc(O)c(O)c3oc12,x,x,x,37,x
Cc1ccc2c(c1)N(CCCC(=O)N(C)Cc1ccccc1F)C(=O)CO2,n,n,n,x,n
COc1ccc(CCNC(=O)COC(=O)CSc2ccc(C(N)=O)cc2[N+](=O)[O-])cc1OC,n,n,22,n,n
Cc1ccc(S(=O)(=O)c2cc(Nc3ccccc3)ccc2O)cc1,n,n,n,n,n
O=C(Nc1cccc(C(F)(F)F)c1)c1ccc2nc(-c3ccco3)c(-c3ccco3)nc2c1,n,n,n,67.1,n
O=C(CSc1nnc(-c2ccccn2)n1-c1ccccc1)c1ccc(Cl)c(Cl)c1,n,n,n,x,n
CC(Oc1ccc2c(-c3ccccc3)cc(=O)oc2c1)C(=O)N[C@H](Cc1c[nH]c2ccccc12)C(=O)O (stereo partly specified),n,n,n,n,n
COc1ccc(C(=O)CSc2nnc(-c3ccco3)n2C)cc1,n,n,24,n,n
CC[n+]1ccc(C)c2cc(S(=O)C(F)(F)F)ccc21 (stereo unspecified),x,x,x,42,x
CC(=O)N/C(=C/C(C)C)c1ccccc1,n,n,n,n,n
Brc1ccc(C2=CC(c3cccs3)n3ncnc3N2)cc1 (stereo unspecified),n,n,94.7,n,n
CC(=O)c1cc(F)c(N2CCN(CCC#N)CC2)cc1C,n,26.9,n,n,n
SMILES,rCAG binder,SIAE primary,PRMT1 FP inh,HTRA1 inh,ABHD4 inh
Cc1c(O[C@@H]2O[C@H](CO)[C@@H](O)[C@H](O)[C@H]2O)c(CO)c(O[C@@H]2O[C@H](CO)[C@@H](O)[C@H](O)[C@H]2O)c2c1O[C@@H](c1ccccc1)C[C@@H]2O,n,n,n,n,n
Cc1nnc(NC(=O)c2ccc(S(=O)(=O)N(C)Cc3ccccc3)cc2)o1,x,x,x,n,x
CCN(CC)c1ccc(C=C2SC(=S)NC2=O)cc1,n,n,n,n,n
CCCNc1cc(=S)nc(N)[nH]1,n,n,22,n,n
C[C@@H]1ON(C)[C@H]2C[C@H]3c4cc(N5CCCCC5)ccc4CCN3C[C@@H]12,n,n,n,x,n
Cc1nc2ccc(S(=O)(=O)NC(C(=O)N3CCCC3)C(C)C)cc2s1 (stereo unspecified),n,n,n,n,n
O=[N+]([O-])c1ccc(O)c2ncccc12,n,n,n,n,n
Cc1nc2c(C(=O)NCc3ccc4c(c3)OCO4)c[nH]n2c(=O)c1Cl,55.1,n,n,n,n
Cc1ccc(NC(=O)COC(=O)/C=C/c2ccco2)cc1S(=O)(=O)N(C)C,n,n,21,n,n
COc1ccc(C(=O)NCc2ccc3c(c2)cc(C)n3C)cc1OC,n,n,24,n,n
